Data reported in ChEMBL document CHEMBL4368886, “Design, synthesis, and biological activity of novel ammonium salts containing sterically hindered phenolic fragment and phosphoryl group” (Medchemcomm, 2018).
In brackets after ≈: the same amount, converted by molar mass. Activity calls are given as the source filed them. No cut-off for these calls is given here.

Legend:
Aspergillus niger [1] = test: Antimicrobial activity against Aspergillus niger BKMF-1119 measured after 14 days by two-fold serial dilution method; format: functional, organism-based
Candida albicans [2] = test: Bactericidal activity against Candida albicans 855-653 measured after 4 hrs; format: functional; conditions: 855-653, 4 h
Outline: (§1)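 Microbicidal (bactericidal/fungicidal) concentration, killing of microbial cells, determined per literature procedures; tests in duplicate, repeated twice.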

[3] = Cytotoxicity against human Chang cells assessed as reduction in cell viability at 47 uM by Cytell imaging analysis; format: cell-based
Outline: (§2)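 WI-38 human embryonic lung and Chang liver cells exposed to compounds at three concentrations each (0.70–47.0 μM range, spanning antimicrobial concentrations); cytotoxicity read as number of viable cells counted.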

Pseudomonas aeruginosa [4] = test: Bactericidal activity against Pseudomonas aeruginosa ATCC 9027 measured after 4 hrs; format: functional; outline: as §1
WI-38 [5] = test: Cytotoxicity against human WI38 cells assessed as reduction in cell viability at 0.7 to 11.3 uM by Cytell imaging analysis; format: cell-based; conditions: wi-38, 11.3 µM; outline: as §2
Escherichia coli [6] = test: Antimicrobial activity against Escherichia coli CDC F-50 measured every 24 hrs for 5 days by two-fold serial dilution method; format: functional
[7] = test system: Trichophyton mentagrophytes; test: Antimicrobial activity against Trichophyton mentagrophytes var. gypseum 1773 measured after 14 days by two-fold serial dilution method; format: functional
[8] = test system: Trichophyton mentagrophytes var. granulosum; test: (§3) Bactericidal activity against Trichophyton mentagrophytes var. granulosum 1773 measured after 4 hrs; format: functional; outline: as §1
[9] = Antioxidant activity assessed as ABAP free radical scavenging activity by measuring decrease in chemiluminescence intensity at 0.5 mM; format: functional; set-up: scale not given: the % may be the effect or the level left
Outline: (§4)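 Chemiluminescent radical system of ABAP (2,2′-azobis(2-methylpropionamidine) dihydrochloride) plus luminol in buffer, total 1.000 mL; baseline recorded, then test substance added at 0.25, 0.50 or 1.00 mM; chemiluminescence intensity followed over time and expressed as percent of initial value. Ionol used as reference antioxidant.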

Pseudomonas aeruginosa [10] = test: Antimicrobial activity against Pseudomonas aeruginosa ATCC 9027 measured every 24 hrs for 5 days by two-fold serial dilution method; format: functional
WI-38 [11] = test: Cytotoxicity against human WI38 cells assessed as reduction in cell viability at 47 uM by Cytell imaging analysis; format: cell-based; conditions: wi-38, 47 µM; outline: as §2
Staphylococcus aureus [12] = test: Bactericidal activity against Staphylococcus aureus 209p measured after 4 hrs; format: functional; outline: as §1
Aspergillus niger [13] = test: Bactericidal activity against Aspergillus niger BKMF-1119 measured after 4 hrs; format: functional, organism-based; outline: as §1
Bacillus cereus [14] = test: Antimicrobial activity against Bacillus cereus ATCC 8035 measured every 24 hrs for 5 days by two-fold serial dilution method; format: functional
[15] = Antioxidant activity assessed as ABAP free radical scavenging activity by measuring decrease in chemiluminescence intensity at 1 mM; format: functional; set-up: scale not given: the % may be the effect or the level left; outline: as §4
Staphylococcus aureus [16] = test: Antimicrobial activity against Staphylococcus aureus 209p measured every 24 hrs for 5 days by two-fold serial dilution method; format: functional
[17] = Antioxidant activity assessed as ABAP free radical scavenging activity by measuring decrease in chemiluminescence intensity at 0.25 mM; format: functional; set-up: scale not given: the % may be the effect or the level left; outline: as §4
Bacillus cereus [18] = test: Bactericidal activity against Bacillus cereus ATCC 8035 measured after 4 hrs; format: functional; conditions: ATCC 8035, 4 h; outline: as §1
[19] = Cytotoxicity against human Chang cells assessed as reduction in cell viability at 0.7 to 11.3 uM by Cytell imaging analysis; format: cell-based; outline: as §2
Escherichia coli [20] = test: Bactericidal activity against Escherichia coli CDC F-50 measured after 4 hrs; format: functional; outline: as §1
Candida albicans [21] = test: Antimicrobial activity against Candida albicans 855-653 measured after 14 days by two-fold serial dilution method; format: functional
[22] = Antioxidant activity assessed as ABAP free radical scavenging activity by measuring decrease in chemiluminescence intensity at 1 mM measured after 600 secs; format: functional; set-up: scale not given: the % may be the effect or the level left; outline: as §4
[23] = Antioxidant activity assessed as ABAP free radical scavenging activity by measuring decrease in chemiluminescence intensity at 0.5 mM measured after 500 secs; format: functional; outline: as §4
[24] = Antioxidant activity assessed as ABAP free radical scavenging activity by measuring decrease in chemiluminescence intensity at 0.25 mM measured after 400 secs; format: functional; outline: as §4
[25] = as §3; format: functional; conditions: Trichophyton mentagrophytes, 1773, 4 h; outline: as §1

SMILES: CCCCCCCCCC[N+](C)(C)CCNC(c1cc(C(C)(C)C)c(O)c(C(C)(C)C)c1)P(=O)(OCC)OCC.[Br-] (stereo not drawn)
- MIC (Aspergillus niger [1]): inactive
- MIC (Candida albicans [2]): 47 µM
- Activity [3]: Toxic
- MIC (Pseudomonas aeruginosa [4]): inactive
- Activity (WI-38 [5]): Non-Toxic
- MIC (Escherichia coli [6]): 94.1 µM
- MIC [7]: inactive
- MIC [8]: inactive
- Activity [9]: 26%
- MIC (Pseudomonas aeruginosa [10]): 94.1 µM
- Activity (WI-38 [11]): Toxic
- MIC (Staphylococcus aureus [12]): 2.9 µM
- MIC (Aspergillus niger [13]): inactive
- MIC (Bacillus cereus [14]): 2.9 µM
- Activity [15]: 20%
- MIC (Staphylococcus aureus [16]): 2.9 µM
- Activity [17]: 44%
- MIC (Bacillus cereus [18]): 2.9 µM
- Activity [19]: Non-Toxic
- MIC (Escherichia coli [20]; CDC F-50, 4 h): 188 µM
- MIC (Candida albicans [21]; 855-653, 336 h): 47 µM

SMILES: CCOP(=O)(OCC)C(NCCC[N+](C)(C)CC)c1cc(C(C)(C)C)c(O)c(C(C)(C)C)c1 (stereo not drawn)
- MIC (Aspergillus niger [1]): inactive
- MIC (Candida albicans [2]): > 500 µM
- Activity [22]: 26%
- MIC (Pseudomonas aeruginosa [4]): inactive
- MIC (Escherichia coli [6]): inactive
- MIC [7]: inactive
- MIC [8]: inactive
- Activity [9]: 26%
- MIC (Pseudomonas aeruginosa [10]): inactive
- MIC (Staphylococcus aureus [12]): 442 µM
- MIC (Aspergillus niger [13]): inactive
- MIC (Bacillus cereus [14]): 221 µM
- MIC (Staphylococcus aureus [16]): 442 µM
- Activity [17]: 44%
- MIC (Bacillus cereus [18]): 221 µM
- MIC (Escherichia coli [20]): inactive
- MIC (Candida albicans [21]): inactive

SMILES: CCCCCCCCCC[N+](C)(C)CCCNC(c1cc(C(C)(C)C)c(O)c(C(C)(C)C)c1)P(=O)(OC(C)C)OC(C)C.[Br-] (stereo not drawn)
- MIC (Aspergillus niger [1]): inactive
- Activity [23]: Active
- MIC (Candida albicans [2]): 11 µM
- Activity [22]: 26%
- MIC (Pseudomonas aeruginosa [4]; ATCC 9027, 4 h): 44.3 µM
- Activity (WI-38 [5]): Non-Toxic
- MIC (Escherichia coli [6]): 44.3 µM
- MIC [7]: inactive
- MIC [8]: inactive
- Activity [9]: 26%
- MIC (Pseudomonas aeruginosa [10]): 22 µM
- MIC (Staphylococcus aureus [12]): 1.3 µM
- MIC (Aspergillus niger [13]): inactive
- MIC (Bacillus cereus [14]): 2.7 µM
- Activity [24]: Active
- MIC (Staphylococcus aureus [16]): 0.7 µM
- Activity [17]: 44%
- MIC (Bacillus cereus [18]): 177 µM
- Activity [19]: Non-Toxic
- MIC (Escherichia coli [20]; CDC F-50, 4 h): 177 µM
- MIC (Candida albicans [21]; 855-653, 336 h): 11 µM

SMILES: CC(=O)N1CCN(c2ccc(OCC3COC(Cn4ccnc4)(c4ccc(Cl)cc4Cl)O3)cc2)CC1 (stereo not drawn) [KETOCONAZOLE]
- MIC (Candida albicans [2]): 15.2 µM (≈ 8.08 µg/mL)
- MIC ([7]; var. gypseum 1773, 336 h): 7.6 µM (≈ 4.04 µg/mL)
- MIC [25]: 15.2 µM (≈ 8.08 µg/mL)
- MIC (Candida albicans [21]; 855-653, 336 h): 7.6 µM (≈ 4.04 µg/mL)

SMILES: CCCCCCCCCCCC[N+](C)(C)CCCNC(c1cc(C(C)(C)C)c(O)c(C(C)(C)C)c1)P(=O)(OCC)OCC (stereo not drawn)
- MIC (Aspergillus niger [1]): inactive
- MIC (Candida albicans [2]): 44.3 µM
- MIC (Pseudomonas aeruginosa [4]): inactive
- MIC (Escherichia coli [6]): inactive
- MIC [7]: inactive
- MIC [8]: inactive
- MIC (Pseudomonas aeruginosa [10]): inactive
- MIC (Staphylococcus aureus [12]): 22 µM
- MIC (Aspergillus niger [13]): inactive
- MIC (Bacillus cereus [14]): 177 µM
- MIC (Staphylococcus aureus [16]): 22 µM
- MIC (Bacillus cereus [18]): 177 µM
- MIC (Escherichia coli [20]): inactive
- MIC (Candida albicans [21]; 855-653, 336 h): 44.3 µM

SMILES: CCCCCCCCCC[N+](C)(C)CCNC(c1cc(C(C)(C)C)c(O)c(C(C)(C)C)c1)P(=O)(OC(C)C)OC(C)C.[Br-] (stereo not drawn)
- MIC (Aspergillus niger [1]): inactive
- MIC (Candida albicans [2]): 11.3 µM
- MIC (Pseudomonas aeruginosa [4]): inactive
- Activity (WI-38 [5]): Non-Toxic
- MIC (Escherichia coli [6]): inactive
- MIC [7]: inactive
- MIC [8]: inactive
- MIC (Pseudomonas aeruginosa [10]): inactive
- MIC (Staphylococcus aureus [12]): 5.6 µM
- MIC (Aspergillus niger [13]): inactive
- MIC (Bacillus cereus [14]): 5.6 µM
- MIC (Staphylococcus aureus [16]): 2.7 µM
- MIC (Bacillus cereus [18]): 90 µM
- Activity [19]: Non-Toxic
- MIC (Escherichia coli [20]): inactive
- MIC (Candida albicans [21]; 855-653, 336 h): 11.3 µM
